Measurements from ChEMBL document CHEMBL1949561, “Synthesis and triplex-forming ability of oligonucleotides bearing 1-substituted 1H-1,2,3-triazole nucleobases” (Bioorg Med Chem, 2011).
Values belong to the compound of their own block, whether it stands above or below them.

Experiments:
Format in all cases: nucleic-acid assay
[1] = system: Nucleic Acid; test: Binding affinity to 5'-GCTAAAAAGATAGAGAGATCG-3'/5'- CGATCTCTCTATCTTTTTAGC-3' double stranded DNA assessed as melting temperature at 1.5 uM in sodium phosphate buffer at pH 7 by UV spectrophotometric analysis
Summary of the method: (§1)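 UV melting of triplexes between each modified TFO and the 21-bp duplex target, in 7 mM sodium phosphate buffer (pH 7.0), 140 mM KCl and 10 mM MgCl₂. Each oligonucleotide at 1.5 µM final. Absorbance followed at 260 nm from 5 °C to 85 °C, scanned at 0.5 °C/min, to give Tm.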

[2] = system: Nucleic Acid; test: Binding affinity to5'-GCTAAAAAGACAGAGAGATCG-3'/5'- CGATCTCTCTGTCTTTTTAGC-3' double stranded DNA assessed as melting temperature at 1.5 uM in sodium phosphate buffer at pH 7 by UV spectrophotometric analysis; summary of the method: as §1
[3] = system: Nucleic Acid; test: Binding affinity to 5'-GCTAAAAAGAAAGAGAGATCG-3'/5'- CGATCTCTCTTTCTTTTTAGC-3' double stranded DNA assessed as melting temperature at 1.5 uM in sodium phosphate buffer at pH 7 by UV spectrophotometric analysis; summary of the method: as §1
[4] = system: Nucleic Acid; test: Binding affinity to 5'-GCTAAAAAGAGAGAGAGATCG-3'/5'- CGATCTCTCTCTCTTTTTAGC-3' double stranded DNA assessed as melting temperature at 1.5 uM in sodium phosphate buffer at pH 7 by UV spectrophotometric analysis; summary of the method: as §1

Structure (SMILES): Cc1cn([C@H]2C[C@H](OP(=O)(O)OC[C@H]3O[C@@H](n4cc(C)c(=O)[nH]c4=O)C[C@@H]3OP(=O)(O)OC[C@H]3O[C@@H](n4cc(C)c(N)nc4=O)C[C@@H]3OP(=O)(O)OC[C@H]3O[C@@H](n4cc(C)c(=O)[nH]c4=O)C[C@@H]3OP(=O)(O)OC[C@H]3O[C@@H](n4cc(C)c(N)nc4=O)C[C@@H]3OP(=O)(O)OC[C@H]3O[C@@H](n4cc(C)c(=O)[nH]c4=O)C[C@@H]3OP(=O)(O)OC[C@H]3O[C@@H](c4cn(-c5ccc(CO)cc5)nn4)C[C@@H]3OP(=O)(O)OC[C@H]3O[C@@H](n4cc(C)c(=O)[nH]c4=O)C[C@@H]3OP(=O)(O)OC[C@H]3O[C@@H](n4cc(C)c(N)nc4=O)C[C@@H]3OP(=O)(O)OC[C@H]3O[C@@H](n4cc(C)c(=O)[nH]c4=O)C[C@@H]3OP(=O)(O)OC[C@H]3O[C@@H](n4cc(C)c(=O)[nH]c4=O)C[C@@H]3OP(=O)(O)OC[C@H]3O[C@@H](n4cc(C)c(=O)[nH]c4=O)C[C@@H]3OP(=O)(O)OC[C@H]3O[C@@H](n4cc(C)c(=O)[nH]c4=O)C[C@@H]3OP(=O)(O)OC[C@H]3O[C@@H](n4cc(C)c(=O)[nH]c4=O)C[C@@H]3O)[C@@H](COP(=O)(O)O[C@H]3C[C@H](n4cc(C)c(=O)[nH]c4=O)O[C@@H]3CO)O2)c(=O)nc1N
- Tm [1]: 16 °C
- Tm [2]: 24 °C
- Tm [3]: < 10 °C
- Tm [4]: < 10 °C

Structure (SMILES): CC(=O)NCCn1cc([C@H]2C[C@H](OP(=O)(O)OC[C@H]3O[C@@H](n4cc(C)c(=O)[nH]c4=O)C[C@@H]3OP(=O)(O)OC[C@H]3O[C@@H](n4cc(C)c(N)nc4=O)C[C@@H]3OP(=O)(O)OC[C@H]3O[C@@H](n4cc(C)c(=O)[nH]c4=O)C[C@@H]3OP(=O)(O)OC[C@H]3O[C@@H](n4cc(C)c(=O)[nH]c4=O)C[C@@H]3OP(=O)(O)OC[C@H]3O[C@@H](n4cc(C)c(=O)[nH]c4=O)C[C@@H]3OP(=O)(O)OC[C@H]3O[C@@H](n4cc(C)c(=O)[nH]c4=O)C[C@@H]3OP(=O)(O)OC[C@H]3O[C@@H](n4cc(C)c(=O)[nH]c4=O)C[C@@H]3O)[C@@H](COP(=O)(O)O[C@H]3C[C@H](n4cc(C)c(=O)[nH]c4=O)O[C@@H]3COP(=O)(O)O[C@H]3C[C@H](n4cc(C)c(N)nc4=O)O[C@@H]3COP(=O)(O)O[C@H]3C[C@H](n4cc(C)c(=O)[nH]c4=O)O[C@@H]3COP(=O)(O)O[C@H]3C[C@H](n4cc(C)c(N)nc4=O)O[C@@H]3COP(=O)(O)O[C@H]3C[C@H](n4cc(C)c(=O)[nH]c4=O)O[C@@H]3COP(=O)(O)O[C@H]3C[C@H](n4cc(C)c(N)nc4=O)O[C@@H]3COP(=O)(O)O[C@H]3C[C@H](n4cc(C)c(=O)[nH]c4=O)O[C@@H]3CO)O2)nn1
- Tm [1]: 14 °C
- Tm [2]: 20 °C
- Tm [3]: 14 °C
- Tm [4]: < 10 °C

Structure (SMILES): Cc1cn([C@H]2C[C@H](OP(=O)(O)OC[C@H]3O[C@@H](n4cc(C)c(=O)[nH]c4=O)C[C@@H]3OP(=O)(O)OC[C@H]3O[C@@H](n4cc(C)c(N)nc4=O)C[C@@H]3OP(=O)(O)OC[C@H]3O[C@@H](n4cc(C)c(=O)[nH]c4=O)C[C@@H]3OP(=O)(O)OC[C@H]3O[C@@H](n4cc(C)c(N)nc4=O)C[C@@H]3OP(=O)(O)OC[C@H]3O[C@@H](n4cc(C)c(=O)[nH]c4=O)C[C@@H]3OP(=O)(O)OC[C@H]3O[C@@H](c4cn(Cc5ccccc5)nn4)C[C@@H]3OP(=O)(O)OC[C@H]3O[C@@H](n4cc(C)c(=O)[nH]c4=O)C[C@@H]3OP(=O)(O)OC[C@H]3O[C@@H](n4cc(C)c(N)nc4=O)C[C@@H]3OP(=O)(O)OC[C@H]3O[C@@H](n4cc(C)c(=O)[nH]c4=O)C[C@@H]3OP(=O)(O)OC[C@H]3O[C@@H](n4cc(C)c(=O)[nH]c4=O)C[C@@H]3OP(=O)(O)OC[C@H]3O[C@@H](n4cc(C)c(=O)[nH]c4=O)C[C@@H]3OP(=O)(O)OC[C@H]3O[C@@H](n4cc(C)c(=O)[nH]c4=O)C[C@@H]3OP(=O)(O)OC[C@H]3O[C@@H](n4cc(C)c(=O)[nH]c4=O)C[C@@H]3O)[C@@H](COP(=O)(O)O[C@H]3C[C@H](n4cc(C)c(=O)[nH]c4=O)O[C@@H]3CO)O2)c(=O)nc1N
- Tm [1]: 12 °C
- Tm [2]: 19 °C
- Tm [3]: < 10 °C
- Tm [4]: < 10 °C

Structure (SMILES): CCOC(=O)Cn1cc([C@H]2C[C@H](OP(=O)(O)OC[C@H]3O[C@@H](n4cc(C)c(=O)[nH]c4=O)C[C@@H]3OP(=O)(O)OC[C@H]3O[C@@H](n4cc(C)c(N)nc4=O)C[C@@H]3OP(=O)(O)OC[C@H]3O[C@@H](n4cc(C)c(=O)[nH]c4=O)C[C@@H]3OP(=O)(O)OC[C@H]3O[C@@H](n4cc(C)c(=O)[nH]c4=O)C[C@@H]3OP(=O)(O)OC[C@H]3O[C@@H](n4cc(C)c(=O)[nH]c4=O)C[C@@H]3OP(=O)(O)OC[C@H]3O[C@@H](n4cc(C)c(=O)[nH]c4=O)C[C@@H]3OP(=O)(O)OC[C@H]3O[C@@H](n4cc(C)c(=O)[nH]c4=O)C[C@@H]3O)[C@@H](COP(=O)(O)O[C@H]3C[C@H](n4cc(C)c(=O)[nH]c4=O)O[C@@H]3COP(=O)(O)O[C@H]3C[C@H](n4cc(C)c(N)nc4=O)O[C@@H]3COP(=O)(O)O[C@H]3C[C@H](n4cc(C)c(=O)[nH]c4=O)O[C@@H]3COP(=O)(O)O[C@H]3C[C@H](n4cc(C)c(N)nc4=O)O[C@@H]3COP(=O)(O)O[C@H]3C[C@H](n4cc(C)c(=O)[nH]c4=O)O[C@@H]3COP(=O)(O)O[C@H]3C[C@H](n4cc(C)c(N)nc4=O)O[C@@H]3COP(=O)(O)O[C@H]3C[C@H](n4cc(C)c(=O)[nH]c4=O)O[C@@H]3CO)O2)nn1
- Tm [1]: 14 °C
- Tm [2]: 20 °C
- Tm [3]: < 10 °C
- Tm [4]: 12 °C

The remaining lines, values ahead:

- Tm [1]: 18 °C
- Tm [2]: 23 °C
- Tm [3]: 12 °C
- Tm [4]: < 10 °C
Structure (SMILES): Cc1cn([C@H]2C[C@H](OP(=O)(O)OC[C@H]3O[C@@H](n4cc(C)c(=O)[nH]c4=O)C[C@@H]3OP(=O)(O)OC[C@H]3O[C@@H](n4cc(C)c(N)nc4=O)C[C@@H]3OP(=O)(O)OC[C@H]3O[C@@H](n4cc(C)c(=O)[nH]c4=O)C[C@@H]3OP(=O)(O)OC[C@H]3O[C@@H](n4cc(C)c(N)nc4=O)C[C@@H]3OP(=O)(O)OC[C@H]3O[C@@H](n4cc(C)c(=O)[nH]c4=O)C[C@@H]3OP(=O)(O)OC[C@H]3O[C@@H](c4cn(-c5ccc(N)cc5)nn4)C[C@@H]3OP(=O)(O)OC[C@H]3O[C@@H](n4cc(C)c(=O)[nH]c4=O)C[C@@H]3OP(=O)(O)OC[C@H]3O[C@@H](n4cc(C)c(N)nc4=O)C[C@@H]3OP(=O)(O)OC[C@H]3O[C@@H](n4cc(C)c(=O)[nH]c4=O)C[C@@H]3OP(=O)(O)OC[C@H]3O[C@@H](n4cc(C)c(=O)[nH]c4=O)C[C@@H]3OP(=O)(O)OC[C@H]3O[C@@H](n4cc(C)c(=O)[nH]c4=O)C[C@@H]3OP(=O)(O)OC[C@H]3O[C@@H](n4cc(C)c(=O)[nH]c4=O)C[C@@H]3OP(=O)(O)OC[C@H]3O[C@@H](n4cc(C)c(=O)[nH]c4=O)C[C@@H]3O)[C@@H](COP(=O)(O)O[C@H]3C[C@H](n4cc(C)c(=O)[nH]c4=O)O[C@@H]3CO)O2)c(=O)nc1N

- Tm [1]: 14 °C
- Tm [2]: 21 °C
- Tm [3]: < 10 °C
- Tm [4]: < 10 °C
Structure (SMILES): Cc1cn([C@H]2C[C@H](OP(=O)(O)OC[C@H]3O[C@@H](n4cc(C)c(=O)[nH]c4=O)C[C@@H]3OP(=O)(O)OC[C@H]3O[C@@H](n4cc(C)c(N)nc4=O)C[C@@H]3OP(=O)(O)OC[C@H]3O[C@@H](n4cc(C)c(=O)[nH]c4=O)C[C@@H]3OP(=O)(O)OC[C@H]3O[C@@H](n4cc(C)c(N)nc4=O)C[C@@H]3OP(=O)(O)OC[C@H]3O[C@@H](n4cc(C)c(=O)[nH]c4=O)C[C@@H]3OP(=O)(O)OC[C@H]3O[C@@H](c4cn(-c5cccc(O)c5)nn4)C[C@@H]3OP(=O)(O)OC[C@H]3O[C@@H](n4cc(C)c(=O)[nH]c4=O)C[C@@H]3OP(=O)(O)OC[C@H]3O[C@@H](n4cc(C)c(N)nc4=O)C[C@@H]3OP(=O)(O)OC[C@H]3O[C@@H](n4cc(C)c(=O)[nH]c4=O)C[C@@H]3OP(=O)(O)OC[C@H]3O[C@@H](n4cc(C)c(=O)[nH]c4=O)C[C@@H]3OP(=O)(O)OC[C@H]3O[C@@H](n4cc(C)c(=O)[nH]c4=O)C[C@@H]3OP(=O)(O)OC[C@H]3O[C@@H](n4cc(C)c(=O)[nH]c4=O)C[C@@H]3OP(=O)(O)OC[C@H]3O[C@@H](n4cc(C)c(=O)[nH]c4=O)C[C@@H]3O)[C@@H](COP(=O)(O)O[C@H]3C[C@H](n4cc(C)c(=O)[nH]c4=O)O[C@@H]3CO)O2)c(=O)nc1N

- Tm [1]: 17 °C
- Tm [2]: 22 °C
- Tm [3]: 13 °C
- Tm [4]: < 10 °C
Structure (SMILES): Cc1cn([C@H]2C[C@H](OP(=O)(O)OC[C@H]3O[C@@H](n4cc(C)c(=O)[nH]c4=O)C[C@@H]3OP(=O)(O)OC[C@H]3O[C@@H](n4cc(C)c(N)nc4=O)C[C@@H]3OP(=O)(O)OC[C@H]3O[C@@H](n4cc(C)c(=O)[nH]c4=O)C[C@@H]3OP(=O)(O)OC[C@H]3O[C@@H](n4cc(C)c(N)nc4=O)C[C@@H]3OP(=O)(O)OC[C@H]3O[C@@H](n4cc(C)c(=O)[nH]c4=O)C[C@@H]3OP(=O)(O)OC[C@H]3O[C@@H](c4cn(-c5cccc(NC(N)=O)c5)nn4)C[C@@H]3OP(=O)(O)OC[C@H]3O[C@@H](n4cc(C)c(=O)[nH]c4=O)C[C@@H]3OP(=O)(O)OC[C@H]3O[C@@H](n4cc(C)c(N)nc4=O)C[C@@H]3OP(=O)(O)OC[C@H]3O[C@@H](n4cc(C)c(=O)[nH]c4=O)C[C@@H]3OP(=O)(O)OC[C@H]3O[C@@H](n4cc(C)c(=O)[nH]c4=O)C[C@@H]3OP(=O)(O)OC[C@H]3O[C@@H](n4cc(C)c(=O)[nH]c4=O)C[C@@H]3OP(=O)(O)OC[C@H]3O[C@@H](n4cc(C)c(=O)[nH]c4=O)C[C@@H]3OP(=O)(O)OC[C@H]3O[C@@H](n4cc(C)c(=O)[nH]c4=O)C[C@@H]3O)[C@@H](COP(=O)(O)O[C@H]3C[C@H](n4cc(C)c(=O)[nH]c4=O)O[C@@H]3CO)O2)c(=O)nc1N
